Experimental findings from ChEMBL document CHEMBL1152588, “New potent P-glycoprotein modulators with the cucurbitane scaffold and their synergistic interaction with doxorubicin on resistant cancer cells” (Bioorg Med Chem, 2009) are described below.

In series [1] the target is T1, ATP-dependent translocase ABCB1 (Homo sapiens, UniProt P08183). The series can be described thus: Reversal of human MDR1-mediated multidrug resistance in mouse L5178Y cells expressing MDR1 assessed as fluorescence activity ratio at 2 uM after 10 mins by rhodamine-123 exclusion test. Format: cell-based. The gist of the method:
(§1)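 Parental and MDR1-transfected L5178 cells at 2×10^6/mL in serum-free McCoy's 5A. Compound (0.5–20 µM; verapamil 22 µM as positive control) added 10 min at room temperature, then rhodamine 123 20 min at 37 °C. Cells washed twice, resuspended in PBS, flow cytometry on 10,000 cells (FSC, SSC, mean FL-1). FAR = (MDR treated/MDR control)/(parental treated/parental control); single representative experiment.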

In series [2] the target is T1, ATP-dependent translocase ABCB1. Nature of the series: Reversal of human MDR1-mediated multidrug resistance in mouse L5178Y cells expressing MDR1 assessed as side scatter count measured by cell size ratio at 2 uM after 10 mins by flow cytometry. The class given is cell-based. The gist of the method:
as §1
(Flow cytometry measures light scatter and fluorescence of single cells or particles in a stream.)

Series [3] shares this target. Nature of the series: Reversal of human MDR1-mediated multidrug resistance in mouse L5178Y cells expressing MDR1 assessed as mean fluorescence intensity of rhodamine-123 uptake at 2 uM after 10 mins by flow cytometry. Format: cell-based. An outline of the steps:
as §1

For series [4] the target is unchanged. The series can be described thus: Reversal of human MDR1-mediated multidrug resistance in mouse L5178Y cells expressing MDR1 assessed as side scatter count measured by cell size ratio at 20 uM after 10 mins by flow cytometry. The class given is cell-based. The gist of the method:
as §1

The subject of series [5] is L5178Y. Nature of the series: Reversal of human MDR1-mediated multidrug resistance in mouse L5178Y cells expressing MDR1 assessed as mean fluorescence intensity of rhodamine-123 uptake after 10 mins by flow cytometry. The class given is functional. The gist of the method: as §1
Series [6] is described as follows: Octanol-water partition coefficient, log D of the compound. The class given is physicochemical.
The test system of series [7] is L5178Y. The series can be described thus: Antiproliferative activity against mouse L5178Y cells after 72 hrs by MTT assay. Format: functional. The settings on record: read-out: ID50 (the source's name). The gist of the method:
(§2)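 L5178 mouse T-cell lymphoma cells, parental or transfected with human MDR1 via pHa MDR1/A retrovirus. Transfected cells were kept under 60 ng/mL colchicine. Cells grew in McCoy's 5A with 10% heat-inactivated horse serum at 37 °C, 5% CO2. 1×10^4 cells/well with rising compound concentrations, 72 h at 37 °C. MTT 4 h, SDS 10% overnight, OD 550 nm (ref 630 nm). % inhibition vs cell/medium controls; ID50 mean ± SD of three experiments.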
For orientation: Formazan colour is commonly taken as a measure of viable cells.

The target of series [8] is T1, ATP-dependent translocase ABCB1. Nature of the series: Reversal of human MDR1-mediated multidrug resistance in mouse L5178Y cells expressing MDR1 assessed as mean fluorescence intensity of rhodamine-123 uptake at 20 uM after 10 mins by flow cytometry. Format: cell-based. The gist of the method:
as §1

Series [9] shares this target. The series can be described thus: Reversal of human MDR1-mediated multidrug resistance in mouse L5178Y cells expressing MDR1 assessed as forward scatter count measured by cell size ratio at 2 uM after 10 mins by flow cytometry. The class given is cell-based. An outline of the steps: as §1
For series [10], the system named is L5178Y. Nature of the series: Reversal of multidrug resistance in mouse L5178Y cells assessed as mean fluorescence intensity of rhodamine-123 uptake after 10 mins by flow cytometry. The class given is functional. An outline of the steps:
as §1

For series [11], the system named is L5178Y. Nature of the series: Antiproliferative activity against multidrug resistance mouse L5178Y cells expressing human MDR1 after 72 hrs by MTT assay. The settings on record: read-out: ID50 (the source's name). Format: functional. The gist of the method:
as §2

Series [12] has as its target T1, ATP-dependent translocase ABCB1. The series can be described thus: Reversal of human MDR1-mediated multidrug resistance in mouse L5178Y cells expressing MDR1 assessed as forward scatter count measured by cell size ratio at 20 uM after 10 mins by flow cytometry. The class given is cell-based. An outline of the steps:
as §1

Series [13] has the same target. Nature of the series: Reversal of human MDR1-mediated multidrug resistance in mouse L5178Y cells expressing MDR1 assessed as fluorescence activity ratio at 20 uM after 10 mins by rhodamine-123 exclusion test. The class given is cell-based. The gist of the method: as §1
The test system of series [14] is L5178Y. Nature of the series: Potentiation of doxorubicin-induced anticancer activity against mouse L5178Y cells expressing MDR1 assessed as fractional inhibitory concentration after 72 hrs by checkerboard microplate assay. The class given is functional. An outline of the steps:
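Checkerboard combination on MDR1-transfected L5178 lymphoma cells: doxorubicin diluted along one plate axis, resistance modifier along the other; 5×10^4 cells/well; 72 h at 37 °C in CO2 incubator; growth read by MTT staining. FIC = ID50 in combination/ID50 alone for each agent; summed FIX <0.5 synergism, 0.51–1 additive, 1–2 indifferent, >2 antagonism.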

T1 sequence (P08183 whole entry): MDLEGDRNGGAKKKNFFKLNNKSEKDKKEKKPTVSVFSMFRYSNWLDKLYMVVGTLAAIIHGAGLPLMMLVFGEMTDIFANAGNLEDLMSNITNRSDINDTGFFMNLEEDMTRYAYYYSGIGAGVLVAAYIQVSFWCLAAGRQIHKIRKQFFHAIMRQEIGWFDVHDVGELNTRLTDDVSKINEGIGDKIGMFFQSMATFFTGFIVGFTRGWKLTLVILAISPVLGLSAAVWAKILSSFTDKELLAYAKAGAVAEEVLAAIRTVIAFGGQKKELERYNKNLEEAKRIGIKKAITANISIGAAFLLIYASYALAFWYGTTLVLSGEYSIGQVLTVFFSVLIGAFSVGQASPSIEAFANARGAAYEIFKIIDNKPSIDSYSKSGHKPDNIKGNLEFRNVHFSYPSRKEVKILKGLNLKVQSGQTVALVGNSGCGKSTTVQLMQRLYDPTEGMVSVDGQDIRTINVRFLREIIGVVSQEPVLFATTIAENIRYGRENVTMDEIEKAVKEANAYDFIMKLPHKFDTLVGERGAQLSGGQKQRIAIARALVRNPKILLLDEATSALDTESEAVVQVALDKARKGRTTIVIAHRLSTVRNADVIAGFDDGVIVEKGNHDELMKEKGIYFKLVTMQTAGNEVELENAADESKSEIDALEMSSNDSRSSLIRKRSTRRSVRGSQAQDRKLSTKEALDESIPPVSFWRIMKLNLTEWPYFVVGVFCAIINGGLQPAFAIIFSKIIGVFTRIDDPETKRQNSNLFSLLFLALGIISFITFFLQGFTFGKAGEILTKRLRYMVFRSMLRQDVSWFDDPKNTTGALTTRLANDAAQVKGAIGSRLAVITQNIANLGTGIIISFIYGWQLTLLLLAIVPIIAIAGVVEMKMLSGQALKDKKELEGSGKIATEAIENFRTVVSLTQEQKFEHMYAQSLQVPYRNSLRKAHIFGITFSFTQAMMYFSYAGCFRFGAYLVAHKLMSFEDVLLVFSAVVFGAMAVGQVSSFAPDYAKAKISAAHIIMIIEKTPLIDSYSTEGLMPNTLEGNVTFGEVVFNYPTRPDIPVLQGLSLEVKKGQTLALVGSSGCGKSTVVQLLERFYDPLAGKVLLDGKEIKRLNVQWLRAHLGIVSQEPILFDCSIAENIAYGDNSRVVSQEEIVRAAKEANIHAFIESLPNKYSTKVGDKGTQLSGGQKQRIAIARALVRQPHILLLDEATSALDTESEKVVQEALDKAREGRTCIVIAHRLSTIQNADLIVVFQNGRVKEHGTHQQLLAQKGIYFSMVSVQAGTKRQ

Turning to `C[C@H](C/C=C/C(C)(C)O)[C@H]1CC[C@@]2(C)[C@@H]3[C@@H](O)C=C4[C@@H](CC[C@H](O)[C@]4(C)CO)[C@]3(C)CC[C@]12C` [BALSAMINAGENIN A], the Activity came out at 1.07 in series [1]; 261.2 in [2]; 13.95 in series [3]; 257.6 in series [4]; 10.6 in [5]; 579.8 in series [8]. Further, the Activity in series [9] is 441.8; in [10], 959.5; in series [12], 447.4; in series [13], 44.3. Moreover, the logD in series [6] came to 5.2. Moreover, the results for the IC50 in series [7] and in [11] were 19.5 µM and 25.9 µM, respectively.
Consider `COC(C)(C)/C=C/C[C@@H](C)[C@H]1CC[C@@]2(C)[C@@H]3[C@@H](O)C=C4[C@@H](CC[C@H](O)[C@]4(C)CO)[C@]3(C)CC[C@]12C` [BALSAMINAGENIN B], for which the Activity in series [1] is 5.98; in [2], 261.1; in series [3], 78.4; in [4], 238.6; in series [5] it was 10.6; in [8] it was 1365.1. Moreover, the Activity in series [9] was 428.7; in series [10], 959.5; in series [12] it was 454.4; in series [13], 104.2. The logD in series [6] was 5.8. Further, the IC50 came out at 15.4 µM in series [7] and 16.8 µM in [11]. The “fractional inhibitory concentration index (FICI)” value in series [14] is given as 0.18.
`COC(C)(C)/C=C/C[C@@H](C)[C@H]1CC[C@@]2(C)[C@@H]3[C@@H](O[C@H]4O[C@@H](CO)[C@H](O)[C@H](O)[C@@H]4O)C=C4[C@@H](CC[C@H](O)C4(C)C)[C@]3(C)CC[C@]12C` [BALSAMINOSIDE A]: the Activity in series [1] was 1.45; in series [2], 253.8; in series [3], 19; in [4], 249.7; in series [5] it was 10.6; in series [8] it was 1171.1. Also, the Activity came out at 429.6 in series [9], 959.5 in [10], 441.6 in series [12] and 89.4 in [13]. In [6], this compound gave a logD of 5.3. For the same compound, the IC50 turned out to be 8.3 µM in series [7] and 20.8 µM in series [11]. For the same compound, the “fractional inhibitory concentration index (FICI)” value in series [14] is reported as 0.37.
Turning to `CO[C@H]1C=C2[C@@H](CC[C@H](O)C2(C)C)[C@]2(C)CC[C@]3(C)[C@@H]([C@H](C)C[C@H](C=C(C)C)OC(C)=O)CC[C@@]3(C)[C@H]12` [KARAVOATE A], the Activity came out at 35.2 in series [1]; 254.9 in series [2]; 671.2 in series [3]; 222.4 in series [4]; 612.7 in [8]; 470.2 in series [9]. Moreover, the values for the Activity in series [12] and in series [13] were 518.1 and 34.2, respectively. In series [6], this compound gave a pH-dependent lipophilicity (logD) of 8. For the same compound, the IC50 in series [7] came to 26 µM; in series [11] it was 34.8 µM. For the same compound, in [14], the “fractional inhibitory concentration index (FICI)” value is 0.44.
As for `CO[C@H]1C=C2[C@@H](CC[C@H](OC(C)=O)C2(C)C)[C@]2(C)CC[C@]3(C)[C@@H]([C@H](C)C[C@H](C=C(C)C)OC(C)=O)CC[C@@]3(C)[C@H]12` [KARAVOATE B], the Activity is given as 5.7 in series [1]; 247 in [2]; 102.1 in [3]; 249.3 in series [4]; 671.2 in series [8]; 454.9 in series [9]. For the same compound, the figures for the Activity in series [12] and in [13] were 462.9 and 37.5, respectively. In series [6], this compound had a logD of 8.6. Also, the IC50 was 48.8 µM in [7] and 60.2 µM in [11].
Consider `CCC(=O)O[C@@H](C=C(C)C)C[C@@H](C)[C@H]1CC[C@@]2(C)[C@@H]3[C@@H](OC)C=C4[C@@H](CC[C@H](O)C4(C)C)[C@]3(C)CC[C@]12C` [KARAVOATE C], for which the Activity in [1] was 1.7; in series [2], 249.9; in series [3], 30.3; in series [4] it was 242.5; in series [8], 726.8; in series [9] it was 466.3. Also, the values for the Activity in [12] and in [13] were 481.3 and 40.6, respectively. This compound also showed a logD in series [6] of 8.3. The IC50 was found to be 41.4 µM in [7] and 43.5 µM in series [11].
Regarding `CCC(=O)O[C@H]1CC[C@@H]2C(=C[C@H](OC)[C@@H]3[C@@]2(C)CC[C@]2(C)[C@@H]([C@H](C)C[C@H](C=C(C)C)OC(=O)CC)CC[C@@]32C)C1(C)C` [KARAVOATE D], the Activity in series [1] amounted to 0.9; in series [2], 237.9; in series [3] it was 16.2; in series [4], 230.8; in series [8] it was 42.3; in [9], 454. The figures for the Activity in [12] and in series [13] were 463.1 and 2.4, respectively. In series [6], this compound had a logD of 8.9. The IC50 in [7] and in [11] was over 133 µM each time.
Consider `CCCC(=O)O[C@@H](C=C(C)C)C[C@@H](C)[C@H]1CC[C@@]2(C)[C@@H]3[C@@H](OC)C=C4[C@@H](CC[C@H](O)C4(C)C)[C@]3(C)CC[C@]12C` [KARAVOATE E], for which the Activity in series [1] is 1; in series [2], 235.9; in [3], 18; in series [4] it was 236.3; in series [8], 388.7; in series [9], 448.7. The Activity in series [12] is recorded as 461.9; in series [13], 21.7. For the same compound, the logD in [6] was found to be 8.7. Besides, the IC50 in series [7] came to 51 µM; in [11], 73.8 µM.

Broadly, the logD is lipophilicity at a set pH, counting ionised and neutral species. Higher therefore signals higher lipophilicity.
